Active and inactive are the calls of the source. The rule behind the calls is not given here.
Experiments:
SK-OV-3 [1] = test: Antitumor activity against human SK-OV-3 cells over expressing ErbB2 xenografted in nude mouse assessed as reduction in growth at 50 mg/kg, po administered twice daily for 28 days; format: functional, organism-based; settings: time 28.0 day
Calu-3 [2] = test: Antitumor activity against human Calu-3 cells over expressing ErbB2 xenografted in nude mouse assessed as reduction in growth at 50 mg/kg, po administered twice daily for 28 days; format: functional, organism-based; settings: time 28.0 day
SK-OV-3 [3] = test: Antiproliferative activity against human SK-OV-3 cells transfected with ErbB2 siRNA assessed as reduction in cell viability at 1.25 to 6.25 uM after 72 hrs by SRB assay; format: functional, cell-based; settings: dose 1.25-6.25 µM
Summary of the method: (§1)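 SK-OV-3 cells transfected with siRNA (final 50 nmol/L; one ErbB2 pair, two independent EGFR pairs, plus control siRNA) using oligofectamine; drug added 48 h after transfection, growth measured by SRB. Three independent experiments; significance by t test.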

HO-8910 = test: Antitumor activity against human HO-8910 cells xenografted in nude mouse assessed as reduction in growth at 25 to 100 mg/kg, po administered twice daily for 21 days; format: functional, organism-based; settings: dose 25-100 mg/kg, time 21.0 day
SK-OV-3 [4] = test: Antiproliferative activity against human SK-OV-3 cells assessed as reduction in cell viability after 72 hrs by SRB assay; format: functional, cell-based; settings: SK-OV-3, 72 h
Summary of the method: (§2)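 Cell lines from ATCC; exposed to indicated concentrations for 72 h and growth read by sulforhodamine B (SRB) assay; IC50 values derived.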

Mus musculus [5] = test: In vivo inhibition of EGFR phosphorylation in human SK-OV-3 cells over expressing ErbB2 xenografted in nude mouse at 100 mg/kg, po measured after 2 to 24 hrs by Western blot analysis; format: functional, organism-based; settings: time lower 2.0 hrs, time upper […]
Summary of the method: (§3)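 Nude mice bearing established SK-OV-3 tumors (~200 mm3) given a single 100 mg/kg dose; tumor extracts collected at indicated times and EGFR and ErbB2 phosphorylation assessed by immunoblotting.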

SK-OV-3 [6] = test: Antiproliferative activity against human SK-OV-3 cells assessed as decrease in number of colony formation at 0.1 to 5 uM after 1 to 2 weeks by microscope analysis; format: functional, cell-based; settings: dose 0.1-5 µM, time 1-2 weeks
Summary of the method: (§4)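 Cells at 8000/mL exposed to drug in 1 mL 0.3% basal medium Eagle's agar with 10% FBS; kept 2 weeks at 37°C, 5% CO2. Average colony number counted and colonies photographed; mean of triplicate samples, SE bars, Student's test.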

NCI-H1975 = test: Antiproliferative activity against human NCI-H1975 cells harboring EGFR T790M/L858R double mutant assessed as reduction in cell viability after 72 hrs by SRB assay; format: functional, cell-based; settings: dose 0.19-6.25 µM; summary of the method: as §2
A549 [7] = test: Antiproliferative activity against human A549 cells assessed as reduction in cell viability after 72 hrs by SRB assay; format: functional, cell-based; settings: A549, 72 h; summary of the method: as §2
MDA-MB-468 = test: Antiproliferative activity against human MDA-MB-468 cells assessed as reduction in cell viability after 72 hrs by SRB assay; format: functional, cell-based; settings: MDA-MB-468, 72 h; summary of the method: as §2
Calu-3 [8] = test: Antitumor activity against human Calu-3 cells over expressing ErbB2 xenografted in nude mouse assessed as reduction in growth at 25 to 100 mg/kg, po administered twice daily for 21 days; format: functional, organism-based; settings: dose 25-100 mg/kg, time 21.0 day
SK-OV-3 [9] = test: Antitumor activity against human SK-OV-3 cells over expressing ErbB2 xenografted in nude mouse assessed as reduction in growth at 25 to 100 mg/kg, po administered twice daily for 28 days; format: functional, organism-based; settings: dose 25-100 mg/kg, time 28.0 day
Mus musculus [10] = test: In vivo inhibition of ErbB2 phosphorylation in human SK-OV-3 cells over expressing ErbB2 xenografted in nude mouse at 100 mg/kg, po measured after 2 to 24 hrs by Western blot analysis; format: functional, organism-based; settings: time lower 2.0 hrs, time upper […]; summary of the method: as §3
Mus musculus [11] = test: Antitumor activity against FVB-2/Nneu transgenic mouse breast cancer model assessed as reduction in tumor growth at 25 to 100 mg/kg, po administered twice daily for 11 days relative to control; format: functional; parameters: scale not given: the % may be the effect or the level left; settings: dose 25-100 mg/kg, time 11 day
[12] = tested on: Epidermal growth factor receptor (Homo sapiens), P00533 [L858R,T790M]; settings: NIH3T3, dose 1-100 nM, time 6.0 hrs
Chain of Epidermal growth factor receptor (Homo sapiens), P00533 [L858R,T790M] (P00533 whole entry T790M/L858R, looked up): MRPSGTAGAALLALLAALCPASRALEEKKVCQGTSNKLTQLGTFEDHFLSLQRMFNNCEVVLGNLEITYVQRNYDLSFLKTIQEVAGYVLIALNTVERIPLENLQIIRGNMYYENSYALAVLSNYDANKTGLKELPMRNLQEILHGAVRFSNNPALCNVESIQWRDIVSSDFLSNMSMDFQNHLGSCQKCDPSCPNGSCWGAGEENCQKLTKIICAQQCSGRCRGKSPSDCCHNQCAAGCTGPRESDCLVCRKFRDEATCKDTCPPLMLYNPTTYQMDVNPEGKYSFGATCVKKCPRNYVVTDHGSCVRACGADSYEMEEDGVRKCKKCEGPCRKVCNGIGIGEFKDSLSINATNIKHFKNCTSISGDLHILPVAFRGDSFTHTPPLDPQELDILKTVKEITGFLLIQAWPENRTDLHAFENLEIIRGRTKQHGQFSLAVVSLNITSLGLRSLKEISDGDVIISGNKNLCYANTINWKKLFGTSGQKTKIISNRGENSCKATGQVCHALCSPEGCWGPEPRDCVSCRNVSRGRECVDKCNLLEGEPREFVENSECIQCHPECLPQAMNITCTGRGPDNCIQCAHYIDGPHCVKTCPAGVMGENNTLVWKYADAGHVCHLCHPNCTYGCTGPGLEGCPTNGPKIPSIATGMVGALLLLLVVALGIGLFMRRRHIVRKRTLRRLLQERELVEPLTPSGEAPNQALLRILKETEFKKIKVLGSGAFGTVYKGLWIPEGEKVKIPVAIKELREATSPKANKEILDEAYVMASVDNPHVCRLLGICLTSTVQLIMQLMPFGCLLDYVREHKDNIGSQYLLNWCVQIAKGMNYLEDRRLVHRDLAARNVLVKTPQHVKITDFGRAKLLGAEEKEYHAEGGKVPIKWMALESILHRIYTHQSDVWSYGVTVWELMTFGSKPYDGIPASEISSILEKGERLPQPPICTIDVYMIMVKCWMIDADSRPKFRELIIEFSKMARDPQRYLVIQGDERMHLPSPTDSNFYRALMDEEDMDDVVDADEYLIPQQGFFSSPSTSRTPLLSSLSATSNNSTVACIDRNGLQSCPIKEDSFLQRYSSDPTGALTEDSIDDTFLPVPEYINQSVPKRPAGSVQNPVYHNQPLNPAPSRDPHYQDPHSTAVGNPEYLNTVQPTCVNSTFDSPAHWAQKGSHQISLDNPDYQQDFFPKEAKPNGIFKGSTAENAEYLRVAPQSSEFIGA

A549 [13] = test: Antiproliferative activity against human A549 cells assessed as decrease in number of colony formation at 0.1 to 5 uM after 1 to 2 weeks by microscope analysis; format: functional, cell-based; settings: dose 0.1-5 µM, time 1-2 weeks; summary of the method: as §4
[14] = Toxicity in nude mouse xenografted with human SK-OV-3 cells over expressing ErbB2 assessed as effect on body weight at 25 to 100 mg/kg, po administered twice daily for 28 days; format: organism-based; settings: in vivo, 672 h, dose 25-100 mg/kg, time 28 day
Mus musculus [15] = test: Antitumor activity against FVB-2/Nneu transgenic mouse breast cancer model assessed as reduction in tumor growth at 25 to 100 mg/kg, po administered twice daily for 21 days; format: functional, organism-based; settings: dose 25-100 mg/kg, time 21.0 day
SK-OV-3 [16] = test: Antiproliferative activity against human SK-OV-3 cells transfected with EGFR siRNA assessed as reduction in cell viability at 1.25 to 6.25 uM after 72 hrs by SRB assay; format: functional, cell-based; settings: dose 1.25-6.25 µM; summary of the method: as §1
A549 [17] = test: Antitumor activity against human A549 cells xenografted in nude mouse assessed as reduction in growth at 25 to 100 mg/kg, po administered twice daily for 32 days; format: functional, organism-based; settings: dose 25-100 mg/kg, time 32.0 day
[18] = tested on: Epidermal growth factor receptor (Homo sapiens), P00533 [L858R,T790M]; settings: NCI-H1975, dose 10-100 nM, time 4.25 hrs
SK-OV-3 [19] = test: Antitumor activity against human SK-OV-3 cells over expressing ErbB2 xenografted in nude mouse assessed as reduction in growth at 25 to 100 mg/kg, po administered twice daily for 7 days relative to control; format: functional; parameters: scale not given: the % may be the effect or the level left; settings: dose 25-100 mg/kg, time 7 day
[20] = tested on: Epidermal growth factor receptor (Homo sapiens), P00533 [L858R,T790M]; settings: NCI-H1975, dose 10-100 nM, time 4.25 hrs; remark: listed apart in the source
[21] = tested on: Epidermal growth factor receptor (Homo sapiens), P00533 [L858R,T790M]; settings: NCI-H1975, dose 10-100 nM, time 4.25 hrs; remark: listed apart in the source
NCI-H23 = test: Antiproliferative activity against human NCI-H23 cells assessed as reduction in cell viability after 72 hrs by SRB assay; format: functional, cell-based; settings: NCI-H23, 72 h; summary of the method: as §2
[22] = Toxicity in FVB-2/Nneu transgenic mouse breast cancer model assessed as decrease in body weight at 25 to 100 mg/kg, po administered twice daily for 21 days relative to control; format: organism-based; parameters: scale not given: the % may be the effect or the level left; settings: in vivo, 504 h, dose 25-100 mg/kg, time 21 day
NIH3T3 = test: Antiproliferative activity against mouse NIH3T3 cells harboring EGFR T790M/L858R double mutant assessed as reduction in cell viability after 72 hrs by SRB assay; format: functional, cell-based; settings: dose 0.19-6.25 µM
Summary of the method: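 Parental NIH3T3 and laboratory-built NIH3T3 overexpressing EGFR T790M/L858R treated with indicated concentrations for 72 h; viability by sulforhodamine B; IC50 from three independent experiments.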

## CS(=O)(=O)CCNCc1ccc(-c2ccc3ncnc(Nc4ccc(OCc5cccc(F)c5)c(Cl)c4)c3c2)o1
SK-OV-3 [1]
  Activity: Active
Calu-3 [2]
  Activity: Active

## C=CC(=O)Nc1ccc2ncnc(Nc3ccc(OCc4cccc(F)c4)c(Cl)c3)c2c1 [ALLITINIB]
SK-OV-3 [3]
  Activity: inactive
HO-8910
  Activity: Active
SK-OV-3 [4]
  IC50: 6.2 µM
Mus musculus [5]
  inhibition: Active
SK-OV-3 [6]
  Activity: Active
NCI-H1975
  inhibition: Dose-Dependent Effect
A549 [7]
  IC50: 6.2 µM
MDA-MB-468
  IC50: 6.2 µM
Calu-3 [8]
  Activity: Active
SK-OV-3 [9]
  Activity: Active
Mus musculus [10]
  inhibition: Active
Mus musculus [11]
  Activity: ~100%
[12]
  inhibition: Active
A549 [13]
  Activity: Active
[14]
  Activity: Non-Toxic
Mus musculus [15]
  Activity: Active
SK-OV-3 [16]
  Activity: Active
A549 [17]
  Activity: Active
[18]
  inhibition: Dose-Dependent Effect
SK-OV-3 [19]
  Activity: ~100%
[20]
  inhibition: Dose-Dependent Effect
[21]
  inhibition: Dose-Dependent Effect
NCI-H23
  IC50: 6.2 µM
[22]
  Activity: < 20%
NIH3T3
  Activity: Dose-Dependent Effect

Reference: ChEMBL document CHEMBL5661981 (PLoS One, 2011)
